Assay outcomes (PubChem BioAssay)
Compounds with a hit are over-represented: about 2.1% of the library has one in this group of screens.
LMPTP block = blocks human LMPTP phosphatase | recombinant LMPTP-A, OMFP fluorogenic substrate, fluorescence intensity | AID 651560 | 0.22% of 360,000 active | P24666 | inhibition, % at 20 µM;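 active = compounds that cut the enzyme signal by at least half of the control window in the single-dose screen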
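Assay system: LMPTP-A enzyme. Input: 0.625 nM LMPTP-A final. Probe or stimulus: 400 µM OMFP. Compound dosing: single 20 µM dose. Schedule: 50 min dark incubation at room temperature. Detection: fluorescence intensity of OMFP turnover product. Read-out: percent inhibition versus substrate-only and uninhibited controls. Benchmarks: no-enzyme low control, uninhibited high control.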
SUMO1 PPI mod = modulators of human SUMO1-mediated protein-protein interactions | SUMO1 binding to a labelled peptide, TR-FRET, 1 h | inhibition, % at 20 µM | 0.33% of 360,000 active | AID 602429; in the data active = inhibition above about 37%
Scp1 inh = inhibitors of human Scp-1 phosphatase; 0.88% of 340,000 active; inhibition, % at 20 µM; AID 493091; Recombinant Scp1, phosphopeptide, malachite green phosphate absorbance;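 active = inhibition above about 50% at 20 µM, limit read from the data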
Target sequence (Q9GZU7 76-261 limits assumed): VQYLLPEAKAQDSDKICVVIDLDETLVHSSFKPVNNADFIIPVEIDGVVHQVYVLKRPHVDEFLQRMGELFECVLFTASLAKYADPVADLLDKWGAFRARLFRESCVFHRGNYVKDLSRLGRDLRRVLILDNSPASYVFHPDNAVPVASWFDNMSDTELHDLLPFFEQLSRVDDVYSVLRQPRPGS
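Test system: SCP-1 phosphatase catalytic domain, residues 76-261 | Compound dosing: One concentration, 20 µM, with 1.0% DMSO | Schedule: 45 min room-temperature reaction, 5 min colour, 30 min stabiliser | Detection: Absorbance at 630 nm | Read-out basis: % inhibition of SCP-1 phosphate liberation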
GRK2 inh = inhibitors of human GRK2 displacing RNA aptamer. P25098. bead flow cytometry, FAM-aptamer displacement from GRK2. inhibition of aptamer binding, % at 10 µM. 0.59% of 330,000 active. AID 488847;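 active = inhibition of aptamer binding above 40%, roughly 3 SD of noise, on plates passing a quality check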;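 also: median bead fluorescence of bound FAM aptamer so fluorescent compounds give negative values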
DNMT1 block = blocks human DNA methyltransferase DNMT1; P26358; 0.83% of 360,000 active; inhibition (reported as % activation of signal), % at 10 µM; DNMT1 molecular beacon, Hinp1I cleavage, fluorescence; in the data active = inhibition above about 50%
STEP block = blocks human striatal-enriched tyrosine phosphatase; recombinant STEP, OMFP fluorogenic substrate, fluorescence; 0.25% of 360,000 active; inhibition, % at 20 µM; P54829;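 active = inhibition at 20 µM, scaled per plate between control wells, above about 37%, limit read from the data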
Target sequence (P54829 whole entry, looked up): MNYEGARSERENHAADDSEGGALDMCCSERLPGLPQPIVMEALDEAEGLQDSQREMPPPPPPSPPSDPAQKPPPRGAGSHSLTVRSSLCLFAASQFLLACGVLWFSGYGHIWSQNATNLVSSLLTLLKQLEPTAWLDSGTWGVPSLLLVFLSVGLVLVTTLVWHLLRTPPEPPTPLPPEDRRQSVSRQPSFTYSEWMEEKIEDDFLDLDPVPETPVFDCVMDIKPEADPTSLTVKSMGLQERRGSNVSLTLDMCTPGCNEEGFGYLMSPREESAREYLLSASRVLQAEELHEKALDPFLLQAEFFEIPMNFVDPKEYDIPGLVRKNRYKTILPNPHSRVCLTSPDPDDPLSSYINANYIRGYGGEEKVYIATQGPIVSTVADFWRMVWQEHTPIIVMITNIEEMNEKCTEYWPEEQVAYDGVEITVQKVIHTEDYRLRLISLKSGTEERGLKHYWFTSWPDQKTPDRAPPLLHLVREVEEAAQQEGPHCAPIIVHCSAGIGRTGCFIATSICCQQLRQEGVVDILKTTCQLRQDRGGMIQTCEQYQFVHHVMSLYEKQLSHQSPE
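Measure: Control-normalized % inhibition with plate pattern correction | Test system: STEP phosphatase, cell-free reaction | Medium: pH 6.0 Bis-Tris with DTT and Tween 20 | Technique: Fluorescence, 480/540 nm | Times: Reaction 20 min, ambient temperature | Doses: Single compound dose of 20 µM, 1% DMSO final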
GRK2 CP1 = human GRK2 inhibition confirmation, cherry pick 1 | AID 504451 | aptamer displacement, % at 10 µM | bead-bound GRK2, FAM-aptamer displacement, flow cytometry | 4% of 2,000 active | shares compounds with GRK2 inh;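 active = aptamer displacement above 40%, near three times the noise of non-fluorescent compounds, on plates passing quality checks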;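 also: negative values mostly reflect intrinsic compound fluorescence rather than true enhancement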
FAM quench CP1 = quenches fluorescent RNA aptamer, GRK2 hit artifact. shares compounds with GRK2 inh. Carboxyfluorescein RNA aptamer on beads, flow cytometry quenching; hits give low values. AID 504580. fluorescence response (% of DMSO), % at 10 µM. 2,000 tested, under 10 active;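 active = compounds that quench the bead-bound fluorescent RNA probe, cutting fluorescence to under half of the solvent control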;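 also: counterscreen run without GRK2 so only probe quenching by compound is measured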
GRK2 confirm 2 = human GRK2 inhibition confirmation, cherry pick 2; 360 tested, under 10 active; inhibition of aptamer binding, % at 10 µM; AID 504782; shares compounds with GRK2 inh; bead-bound GRK2, FAM-aptamer displacement, flow cytometry;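 active = inhibition of aptamer binding above 40%, about triple the noise seen with nonglowing compounds, on plates passing quality control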;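 also: negative values mostly come from compounds that fluoresce themselves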
FAM quench CP2 = counter-screen for GRK2 binding hits: quenchers of fluorescent RNA aptamer; shares compounds with GRK2 inh; carboxyfluorescein RNA aptamer beads, flow cytometry quenching; hits give low values; fluorescence response vs DMSO, % at 10 µM; 360 tested, under 10 active; AID 588494;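 active = response vs DMSO under 50%, meaning signal dropped by over half, treated as fluorescence quencher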;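 also: labelled aptamer on streptavidin beads without GRK2 as a quench counter-screen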
Large screens that a line does not name were inactive (follow-up assays come after a bar, where shown).

O=C(C[n+]1cccc2ccccc21)c1ccc([N+](=O)[O-])cc1	none
CC1=CC(C)[C@@H]2COC(c3ccc(O)cc3)[C@H]1C2C (stereo not given in full)	none
Cc1cc(C)n2nc(SCC(=O)c3c(N)n(CC(C)C)c(=O)n(C)c3=O)nc2n1	GRK2 inh 72.0 | GRK2 CP1 inactive | FAM quench CP1 inactive
CCc1cccc(NC(=O)C2CCCN(c3ncnc4c3nc3n4CCCCC3)C2)c1 (stereo not given)	none | GRK2 CP1 inactive | FAM quench CP1 inactive
CCNC(=O)c1cc2c(=O)n3cccc(C)c3nc2n(Cc2ccc(C)cc2)c1=N	none
Cc1ccc(C(=O)Nc2cccc(-c3ccc(N4CCOCC4)nn3)c2)cc1	none | GRK2 CP1 inactive | FAM quench CP1 inactive
OC(CNC1CCCCCC1)COc1cccc2ccccc12 (stereo not given)	GRK2 inh 52 | GRK2 CP1 inactive | FAM quench CP1 inactive
CN(Cc1ccccc1F)C(=O)CN1c2cccc3cccc(c23)S1(=O)=O	none
O=C(CCCSc1nc2ccccc2[nH]1)Nc1nnc(C2CC2)s1	none
O=C(c1cc2ccccc2o1)N1CCN(c2cccc(Cl)c2)CC1	none
COCCC(=O)N1CCC(C(=O)Nc2ccc(Oc3ccccc3)nc2)CC1	none
CCc1ccc(N(C(=O)c2snc(C(N)=O)c2N)C(C(=O)NCC2CCCO2)c2ccco2)cc1 (stereo not given)	none
COc1ccccc1NC(=O)CCCCCN1C(=O)c2cccc([N+](=O)[O-])c2C1=O	none
COc1ccc(/C(O)=C2/C(=O)C(=O)N(CCN(C)C)C2c2ccc(OC)c(OC)c2)c(C)c1 (stereo not given)	GRK2 inh 71.0 | GRK2 CP1 inactive | FAM quench CP1 inactive
O=C1c2ccccc2C(=O)N1c1nccs1	none (no result: GRK2 inh)
COc1cccc(NC(=O)C2(S(=O)(=O)c3ccc(Cl)cc3)CC2)c1	none | GRK2 confirm 2 inactive | FAM quench CP2 inactive
O=C(CN1CCN(c2ccc(O)cc2)CC1)N(C1CC1)C1CCS(=O)(=O)C1 (stereo not given)	none
Cc1cc(C(=O)NNC(=O)Cc2ccc(Cl)cc2)c(C)o1	none
CCN(CC(=O)NC1CCS(=O)(=O)C1)C(=O)c1cc(OC)c(OC)c(OC)c1 (stereo not given)	GRK2 inh 60.0 | GRK2 CP1 inactive | FAM quench CP1 inactive
CC1(C)NC(=O)N(CCCCOc2ccc(Cl)cc2)C1=O	GRK2 inh 70.0 | GRK2 CP1 inactive | FAM quench CP1 inactive
CC(=O)N(c1ccc(N(C(C)=O)S(=O)(=O)c2cccs2)cc1)S(=O)(=O)c1cccs1	GRK2 inh 53.0 | GRK2 CP1 inactive | FAM quench CP1 inactive
Cc1cccc(NC(=O)c2nc[nH]c2C(=O)N[C@@H](Cc2ccccc2)C(=O)OCc2ccccc2)c1	GRK2 inh 51.0 | GRK2 CP1 inactive | FAM quench CP1 inactive | GRK2 confirm 2 inactive | FAM quench CP2 inactive
O=C(Nc1cc(Cl)ccc1N1CCOCC1)c1ccc(N2CCCCC2)c([N+](=O)[O-])c1	GRK2 inh 42 | GRK2 confirm 2 inactive | FAM quench CP2 inactive
Cc1sc(NC(=O)CSc2nnc(-c3ccccc3)o2)c(C#N)c1C	none
COc1ccc2nc(COC(=O)c3cccc([N+](=O)[O-])c3)c(C(C)=O)[n+]([O-])c2c1	none
CCCN1C(=O)/C(=c2\sc3nc(=O)c(Cc4ccc(C)cc4)nn3c2=O)c2ccccc21	none
Cc1cc(C)c2nc(-c3ccccn3)cc(C(=O)Nc3ccc(S(=O)(=O)Nc4cc(C)on4)cc3)c2c1	none | GRK2 CP1 inactive | FAM quench CP1 inactive
N#C/C(=C\c1cccs1)c1nc2ccccc2[nH]1	none
COc1ccc(Cc2nnc(NS(=O)(=O)c3ccc([N+](=O)[O-])cc3)s2)cc1	none
Cc1ccsc1C(=O)N1CCCC(CO)(Cc2ccccc2)C1 (stereo not given)	GRK2 inh 45.0 | GRK2 confirm 2 inactive | FAM quench CP2 inactive
Oc1ccc(/C=C/c2ccc3cccc(O)c3n2)cc1Br	GRK2 inh 47 | GRK2 CP1 inactive | FAM quench CP1 inactive
Fc1ccc(-c2cn(-c3ccccc3)c3[n+]2CCS3)cc1	GRK2 inh 43.0 | GRK2 CP1 inactive | FAM quench CP1 inactive
O=C(Nc1cccc(-c2ccc(N3CCOCC3)nn2)c1)c1ccccc1Cl	none | GRK2 CP1 inactive | FAM quench CP1 inactive
Cc1ccc(NC(=O)c2cc(N3C(=O)C=CC3=O)ccc2N2CCOCC2)cc1Cl	GRK2 inh 71.0 | GRK2 CP1 inactive | FAM quench CP1 inactive
COc1ccc(-n2c(NC(=O)c3ccco3)c(C#N)c3nc4ccccc4nc32)cc1	none
COc1cc(Cl)c(C)cc1NC(=O)CN1CCN(C(=O)c2cccs2)CC1	none (no result: Scp1 inh, GRK2 inh)
O=C(CSc1cnc2ccccc2n1)NC1CCCC1	GRK2 inh 81.0 | GRK2 CP1 inactive | FAM quench CP1 inactive
Cc1ccc(S(=O)(=O)CCC(=O)NCc2ccccc2)cc1	none
Cc1ccc(-n2ncc(C(=O)O)c2C2CCN(C(=O)OC(C)(C)C)CC2)cc1	GRK2 inh 43.0 | GRK2 CP1 inactive | FAM quench CP1 inactive
COc1ccc(OC)c(N(C(=O)c2snc(C(N)=O)c2N)C(C(=O)NCC2CCCO2)c2ccc3ncccc3c2)c1 (stereo not given)	GRK2 inh 50 | GRK2 CP1 inactive | FAM quench CP1 inactive
CCCc1nnc(NC(=O)CCS(=O)(=O)c2ccccc2)s1	none | GRK2 CP1 inactive | FAM quench CP1 inactive
COc1cc(Cl)c(C)cc1NC(=O)COC(=O)C1CC1C (stereo not given)	none
O=S1(=O)CCS(=O)(=O)C1c1ccccc1	none
Cc1ccccc1-c1cc(C(=O)NCc2cccs2)nn1CC1CC(c2cccc([N+](=O)[O-])c2)=NO1 (stereo not given)	none | GRK2 CP1 inactive | FAM quench CP1 inactive
